≈ marks a conversion by molar mass, not a printed value.
Experiments:
Staphylococcus aureus = test: Antibacterial activity against Staphylococcus aureus MTCC 3160 by spectrophotometric method; type: functional
Outline: (§1)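 Serial broth dilution, 200 to 15.625 μg/mL, in nutrient broth, sonicated 10 min. Inoculum gave a starting density of 10^3–10^4 CFU/mL. Flasks were shaken at 200 rpm and 37 °C, and growth followed by the rise in absorbance at 600 nm. MIC is the lowest concentration inhibiting the organism. Controls: compound without inoculum, and inoculum without compound.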

Pseudomonas aeruginosa = test: Antibacterial activity against Pseudomonas aeruginosa MTCC 2581 by spectrophotometric method; type: functional; outline: as §1
Klebsiella pneumoniae = test: Antibacterial activity against Klebsiella pneumoniae MTCC 7028 by spectrophotometric method; type: functional; outline: as §1
Mus musculus [1] = test: Anticonvulsant activity in ip dosed maximal electroshock induced seizure mouse model assessed as suppression of hind limb tonic extension measured at 0.5 hrs post dose; type: functional; details: read-out: MED
Outline: (§2)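 Albino mice given the compound ip, suspended in 0.5% methyl cellulose–water, at 30, 100 and 300 mg/kg. Maximal electroshock by corneal electrodes: 50 mA, 60 Hz, 0.2 s. Abolition of hind limb tonic extension scored as protection. Value is the minimum dose active in half or more of the mice.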

Mus musculus [2] = test: Anticonvulsant activity in ip dosed maximal electroshock induced seizure mouse model assessed as suppression of hind limb tonic extension measured at 4 hrs post dose; type: functional; details: read-out: MED; outline: as §2
[3] = target: T1, Alpha-1A adrenergic receptor (Homo sapiens, UniProt P35348); test: Displacement of [125I]L-762,459 from recombinant human alpha1a adrenergic receptor expressed in mammalian cells measured after 1 hr; type: cell-based
T1 sequence (P35348 whole entry): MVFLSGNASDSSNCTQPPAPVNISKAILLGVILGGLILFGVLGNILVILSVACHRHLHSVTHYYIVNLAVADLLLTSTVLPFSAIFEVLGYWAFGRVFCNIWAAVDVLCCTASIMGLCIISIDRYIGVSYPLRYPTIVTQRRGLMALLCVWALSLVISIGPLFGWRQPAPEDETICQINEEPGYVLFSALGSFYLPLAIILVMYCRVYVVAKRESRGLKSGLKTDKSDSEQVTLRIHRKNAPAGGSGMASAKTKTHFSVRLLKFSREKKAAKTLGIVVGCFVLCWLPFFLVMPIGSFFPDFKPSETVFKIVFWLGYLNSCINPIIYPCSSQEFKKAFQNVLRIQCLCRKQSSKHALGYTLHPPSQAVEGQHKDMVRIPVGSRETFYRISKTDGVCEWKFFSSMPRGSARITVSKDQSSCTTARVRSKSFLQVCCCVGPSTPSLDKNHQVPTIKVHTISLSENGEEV

[4] = Antioxidant activity assessed as DPPH free radical scavenging activity at 100 ppm after 30 mins in dark by spectrophotometric method relative to control; type: functional
Outline: (§3)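 DPPH (1,1-diphenyl-2-picrylhydrazyl) radical scavenging assay. The change in absorbance was read at 517 nm on a spectrophotometer. Activity is given as percent inhibition of the DPPH radical, calculated as (absorbance of control − absorbance of sample)/absorbance of control × 100.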

[5] = Antioxidant activity assessed as cupric ion reducing activity by measuring increase in absorbance at 100 ppm by CUPRAC assay; type: functional
Outline: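 CUPRAC assay. Sample solution was mixed with distilled water, at a pH close to 7. Reduction of Cu(II) to Cu(I) was followed as the increase in absorbance at 450 nm of the reaction mixture.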

Escherichia coli = test: Antibacterial activity against Escherichia coli MTCC 443 by spectrophotometric method; type: functional; outline: as §1
Rattus norvegicus = test: Anti-inflammatory activity in rat assessed as inhibition of carrageenan-induced hind paw edema at 10 mg/kg, po pretreated for 1 hr followed by carrageenan challenge measured after 3 hrs by plethysmometer relative to control; type: functional
Outline: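 Albino rats; carrageenan-induced paw edema test after Winter et al., with diclofenac sodium as reference standard. Percentage reduction in inflammation recorded 3 h after carrageenan, relative to carrageenan-only animals.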

[6] = Antioxidant activity assessed as DPPH free radical scavenging activity at 12.5 ppm after 30 mins in dark by spectrophotometric method relative to control; type: functional; outline: as §3
[7] = Half-life in Beagle dog at 0.5 mg/kg, iv by LC-MS analysis; type: ADME, organism-based, Canis lupus familiaris; details: in vivo
CCRF-CEM = test: cells; details: Homo sapiens, 48 h
SR = test: Growth inhibition of human SR cells after 48 hrs by SRB assay; type: functional
[8] = Antioxidant activity assessed as cupric ion reducing activity by measuring increase in absorbance at 12.5 ppm by CUPRAC assay; type: functional
Outline: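 CUPRAC: reduction of Cu(II) to Cu(I) followed by the increase in absorbance at 450 nm. Sample and distilled water were made up to 4 mL total, near pH 7. Compounds were tested at 12.5–100 ppm, with gallic acid and quercetin as standards.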

COc1ccc(C2NC(=O)NC(C)=C2C(C)=O)cc1 (configuration not stated)
MIC (Staphylococcus aureus): 62.5 to 125 µg/mL (≈ 240 to 480 µM)
MIC (Pseudomonas aeruginosa; read-out: MIC): 250 µg/mL (≈ 960 µM)
MIC (Klebsiella pneumoniae): 31.2 to 62.5 µg/mL (≈ 120 to 240 µM)

SC1=NC(n2nc(-c3ccccc3)nc2-c2ccccc2)=CC(c2ccc(Br)cc2)N1 (configuration not stated)
minimal effective dose (Mus musculus [1]): 100 mg/kg
minimal effective dose (Mus musculus [2]): 300 mg/kg

CC1=C(C(=O)NCCCN2CCC(c3ccc(F)c(F)c3)CC2)[C@@H](c2ccc(F)c(F)c2)NC(=O)N1C
Ki [3]: 0.18 to 0.39 nM

CCC(=O)C1=C(C)NC(=O)NC1c1ccccc1 (configuration not stated)
MIC (Staphylococcus aureus): 62.5 to 125 µg/mL (≈ 256 to 512 µM)
MIC (Pseudomonas aeruginosa): 15.6 to 31.2 µg/mL (≈ 63.9 to 128 µM)

CC(=O)C1=C(C)NC(=O)NC1c1ccccc1 (configuration not stated)
Activity [4]: 64.4%
absorbance [5]: 0.87
MIC (Escherichia coli): 15.6 to 31.2 µg/mL (≈ 67.7 to 135 µM)
MIC (Staphylococcus aureus): 62.5 to 125 µg/mL (≈ 271 to 543 µM)
MIC (Pseudomonas aeruginosa; read-out: MIC): 250 µg/mL (≈ 1090 µM)

CCC(=O)C1=C(C)NC(=O)NC1c1ccc([N+](=O)[O-])cc1 (configuration not stated)
MIC (Staphylococcus aureus): 62.5 to 125 µg/mL (≈ 216 to 432 µM)
MIC (Pseudomonas aeruginosa): 15.6 to 31.2 µg/mL (≈ 53.9 to 108 µM)

Cc1ccc(C2=C(CC(=O)O)C(c3ccccc3)NC(S)=N2)cc1 (configuration not stated)
inhibition in vivo at 10 mg/kg (Rattus norvegicus): 28%

O=C(O)CC1=C(c2ccccc2)N=C(S)NC1c1cccs1 (configuration not stated)
inhibition in vivo at 10 mg/kg (Rattus norvegicus): 21%

CN(C)c1ccc(C2C=C(n3cc(-c4ccccc4)nc3-c3ccccc3)N=C(S)N2)cc1 (configuration not stated)
minimal effective dose (Mus musculus [1]): 100 mg/kg
minimal effective dose (Mus musculus [2]): 300 mg/kg

SC1=NC(n2nc(-c3ccccc3)nc2-c2ccccc2)=CC(c2ccc(Cl)cc2)N1 (configuration not stated)
minimal effective dose (Mus musculus [1]): 30 mg/kg
minimal effective dose (Mus musculus [2]): 300 mg/kg

O=C1NC(=O)C(c2ccccc2)(c2ccccc2)N1 [PHENYTOIN]
minimal effective dose (Mus musculus [1]): 30 mg/kg
minimal effective dose (Mus musculus [2]): 30 mg/kg

COCC1=C(C(=O)NCCCN2CCC(C#N)(c3ccc(C#N)cc3)CC2)[C@@H](c2ccc(F)c(F)c2)NC(=O)N1
Ki [3]: 0.16 nM

COc1ccc(C2NC(=S)NC(c3ccc(C)cc3)=C2CC(=O)O)cc1 (configuration not stated)
inhibition in vivo at 10 mg/kg (Rattus norvegicus): 33%

CCC(=O)C1=C(C)NC(=O)NC1c1cc(Cl)cc(Cl)c1 (configuration not stated)
MIC (Escherichia coli): 15.6 to 31.2 µg/mL (≈ 49.8 to 99.6 µM)
MIC (Pseudomonas aeruginosa): 15.6 to 31.2 µg/mL (≈ 49.8 to 99.6 µM)
Activity [6]: 17.3%
MIC (Klebsiella pneumoniae): 31.2 to 62.5 µg/mL (≈ 99.8 to 200 µM)

O=C(O)CC1=C(c2ccccc2)N=C(S)NC1c1ccccc1 (configuration not stated)
inhibition in vivo at 10 mg/kg (Rattus norvegicus): 17%

O=C(O)CC1=C(c2ccc(Cl)cc2)N=C(S)NC1c1ccc(Cl)cc1 (configuration not stated)
inhibition in vivo at 10 mg/kg (Rattus norvegicus): 25%

O=C(O)CC1=C(c2ccc(Cl)cc2)NC(=S)NC1c1cccs1 (configuration not stated)
inhibition in vivo at 10 mg/kg (Rattus norvegicus): 16%

CCCCC1NC(=O)NC(C)=C1C(=O)CC (configuration not stated)
MIC (Staphylococcus aureus): 250 µg/mL (≈ 1110 µM)
MIC (Pseudomonas aeruginosa; read-out: MIC): 250 µg/mL (≈ 1110 µM)

SC1=NC(n2nc(-c3ccccc3)nc2-c2ccccc2)=CC(c2ccc(-c3ccco3)cc2)N1 (configuration not stated)
minimal effective dose (Mus musculus [1]): 30 mg/kg
minimal effective dose (Mus musculus [2]): 300 mg/kg

COCC1=C(C(=O)NCCCN2CCC(c3ccc(F)cc3)CC2)[C@@H](c2ccc(F)c(F)c2)NC(=O)N1
half-life [7]: 7 to 8 h

O=c1/c(=C/c2ccc([N+](=O)[O-])o2)sc2n1C(c1ccc3c(c1)OCO3)C=C(c1cc(F)c(Cl)cc1Cl)N=2 (configuration not stated)
GI50 (CCRF-CEM): 3240 nM
GI50 (SR): 3340 nM

SC1=NC(n2nc(-c3ccccc3)nc2-c2ccccc2)=CC(c2ccccc2Cl)N1 (configuration not stated)
minimal effective dose (Mus musculus [1]): 30 mg/kg
minimal effective dose (Mus musculus [2]): 300 mg/kg

CCC(=O)C1=C(C)NC(=O)NC1c1cccc(OC)c1 (configuration not stated)
MIC (Staphylococcus aureus): 250 µg/mL (≈ 911 µM)
MIC (Pseudomonas aeruginosa; read-out: MIC): 250 µg/mL (≈ 911 µM)

CC(=O)C1=C(C)NC(=O)NC1c1ccc(Cl)cc1 (configuration not stated)
MIC (Pseudomonas aeruginosa; read-out: MIC): 250 µg/mL (≈ 944 µM)
MIC (Klebsiella pneumoniae): 31.2 to 62.5 µg/mL (≈ 118 to 236 µM)

COc1ccc(C2NC(S)=NC(c3ccc(Cl)cc3)=C2CC(=O)O)cc1 (configuration not stated)
inhibition in vivo at 10 mg/kg (Rattus norvegicus): 35%

CCC(=O)C1=C(C)NC(=O)NC1c1cccc(Cl)c1 (configuration not stated)
MIC (Escherichia coli): 15.6 to 31.2 µg/mL (≈ 56 to 112 µM)
MIC (Pseudomonas aeruginosa; read-out: MIC): 62.5 µg/mL (≈ 224 µM)
MIC (Klebsiella pneumoniae): 31.2 to 62.5 µg/mL (≈ 112 to 224 µM)

NC(=O)N1c2ccccc2C=Cc2ccccc21 [CARBAMAZEPINE]
minimal effective dose (Mus musculus [2]): 100 mg/kg

O=C(O)c1cc(O)c(O)c(O)c1
Activity [4]: 92.4%
absorbance [5]: 1.4
Activity [6]: 62.4%

COc1ccc(C2NC(S)=NC(c3ccccc3)=C2CC(=O)O)cc1 (configuration not stated)
inhibition in vivo at 10 mg/kg (Rattus norvegicus): 32%

Oc1ccc(C2C=C(n3nc(-c4ccccc4)nc3-c3ccccc3)N=C(S)N2)cc1 (configuration not stated)
minimal effective dose (Mus musculus [1]): 30 mg/kg
minimal effective dose (Mus musculus [2]): 300 mg/kg

COCC1=C(C(=O)NCCCN2CCC(C#N)(c3ccc(F)cc3)CC2)[C@@H](c2ccc(F)cc2)NCN1
Ki [3]: 0.17 nM

Cc1ccc(C2=C(CC(=O)O)C(c3ccc(Cl)cc3)NC(S)=N2)cc1 (configuration not stated)
inhibition in vivo at 10 mg/kg (Rattus norvegicus): 22%

CC(=O)C1=C(C)NC(=O)NC1c1ccc([N+](=O)[O-])cc1 (configuration not stated)
MIC (Klebsiella pneumoniae): 31.2 to 62.5 µg/mL (≈ 114 to 227 µM)

CCC(=O)C1=C(C)NC(=O)NC1c1ccc(OC)cc1 (configuration not stated)
MIC (Staphylococcus aureus): 250 µg/mL (≈ 911 µM)
MIC (Pseudomonas aeruginosa; read-out: MIC): 250 µg/mL (≈ 911 µM)
absorbance [8]: 0.05
MIC (Klebsiella pneumoniae): 31.2 to 62.5 µg/mL (≈ 114 to 228 µM)

SC1=NC(n2nc(-c3ccccc3)nc2-c2ccccc2)=CC(c2ccc(-c3ccccc3)cc2)N1 (configuration not stated)
minimal effective dose (Mus musculus [1]): 100 mg/kg
minimal effective dose (Mus musculus [2]): 300 mg/kg

CC1=C(C(=O)NCCCN2CCC(c3ccc(F)cc3)CC2)[C@@H](c2ccc(F)c(F)c2)N(C)C(=O)N1C
Ki [3]: 0.14 nM

COc1ccc(C2C=C(n3cc(-c4ccccc4)nc3-c3ccccc3)N=C(S)N2)cc1 (configuration not stated)
minimal effective dose (Mus musculus [1]): 100 mg/kg
minimal effective dose (Mus musculus [2]): 300 mg/kg

O=C(O)CC1=C(c2ccc(Cl)cc2)N=C(S)NC1c1ccccc1 (configuration not stated)
inhibition in vivo at 10 mg/kg (Rattus norvegicus): 20%

O=[N+]([O-])c1cccc(C2C=C(n3cc(-c4ccccc4)nc3-c3ccccc3)N=C(S)N2)c1 (configuration not stated)
minimal effective dose (Mus musculus [1]): 30 mg/kg
minimal effective dose (Mus musculus [2]): 300 mg/kg

CCC(=O)C1=C(C)NC(=O)NC1c1ccc(Cl)cc1 (configuration not stated)
MIC (Escherichia coli): 15.6 to 31.2 µg/mL (≈ 56 to 112 µM)
MIC (Staphylococcus aureus): 62.5 to 125 µg/mL (≈ 224 to 448 µM)
MIC (Pseudomonas aeruginosa): 15.6 to 31.2 µg/mL (≈ 56 to 112 µM)
MIC (Klebsiella pneumoniae): 31.2 to 62.5 µg/mL (≈ 112 to 224 µM)

O=C(O)CC1=C(c2ccccc2)N=C(S)NC1c1ccc(Cl)cc1 (configuration not stated)
inhibition in vivo at 10 mg/kg (Rattus norvegicus): 30%

COc1ccc(C2C=C(n3nc(-c4ccccc4)nc3-c3ccccc3)N=C(S)N2)c(OC)c1 (configuration not stated)
minimal effective dose (Mus musculus [1]): 30 mg/kg
minimal effective dose (Mus musculus [2]): 300 mg/kg

Cc1ccc(C2=C(CC(=O)O)C(c3cccs3)NC(S)=N2)cc1 (configuration not stated)
inhibition in vivo at 10 mg/kg (Rattus norvegicus): 10%

O=c1c(O)c(-c2ccc(O)c(O)c2)oc2cc(O)cc(O)c12
Activity [4]: 82.3%
absorbance [5]: 1.2
Activity [6]: 55.3%

Source: ChEMBL document CHEMBL4024708, “Recent synthetic and medicinal perspectives of dihydropyrimidinones: A review” (Eur J Med Chem, 2017)
